ChEMBL document CHEMBL1154599 (J Med Chem, 2009)
Active and inactive are the calls of the source. The calls are words filed in the database; no cut-off is given here.

Legend:
SH-SY5Y = assay: Cytotoxicity against human SH-SY5Y cells assessed as cellular damage up to 10 uM after 24 hrs by MTS assay; assay type: functional, cell-based
Method in brief: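 Human neuroblastoma SH-SY5Y cells kept in DMEM with 10% heat-inactivated FBS. Seeded at 6.25 × 10^4/cm2 and grown 72 h to subconfluence. Switched to serum-free neurobasal medium 30 min before compound, then 24 h at 37 °C with 1, 3, 10, 30 or 100 μM compound. Viability read by colorimetric MTS assay.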

[1] = biological target: T1, Amine oxidase [flavin-containing] B (Rattus norvegicus, UniProt P19643); assay: Inhibition of MAO-B from Wistar rat brain by radioenzymatic assay
T1 sequence (P19643 whole entry): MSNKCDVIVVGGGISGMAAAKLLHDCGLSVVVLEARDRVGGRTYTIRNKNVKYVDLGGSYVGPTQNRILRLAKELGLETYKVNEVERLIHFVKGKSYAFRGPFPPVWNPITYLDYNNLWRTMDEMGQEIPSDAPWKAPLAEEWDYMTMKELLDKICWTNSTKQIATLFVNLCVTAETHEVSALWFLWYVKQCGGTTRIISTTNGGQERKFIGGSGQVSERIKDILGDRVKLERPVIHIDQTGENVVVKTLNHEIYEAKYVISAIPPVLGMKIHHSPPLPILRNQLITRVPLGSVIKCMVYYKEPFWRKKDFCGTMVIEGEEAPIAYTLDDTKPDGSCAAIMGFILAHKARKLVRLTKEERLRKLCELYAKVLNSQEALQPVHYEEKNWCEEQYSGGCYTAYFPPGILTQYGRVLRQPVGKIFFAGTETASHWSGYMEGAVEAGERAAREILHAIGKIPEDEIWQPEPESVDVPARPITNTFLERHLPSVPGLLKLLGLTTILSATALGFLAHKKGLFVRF
Method in brief: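 Crude mitochondrial fraction from male Wistar rat brain (150-175 g), 500 μg protein in 0.1 M phosphate pH 7.40. Preincubated 30 min at 37 °C with compound. Substrate then added: [14C]5-HT 5 μM for 30 min (MAO-A) or [14C]PEA 0.5 μM for 10 min (MAO-B), 37 °C. Stopped with acid, deaminated metabolites extracted into ether or toluene, counted by scintillation.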

Rattus norvegicus = species on record: Rattus norvegicus; assay: Selectivity index, ratio of IC50 for rat MAO-A to IC50 for rat MAO-B
Method in brief: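 Ratio of IC50 values from rat brain mitochondrial radioenzymatic assays: MAO-A with [14C]5-HT 5 μM, 30 min, and MAO-B with [14C]PEA 0.5 μM, 10 min. Both after 30 min preincubation with compound at 37 °C.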

[2] = Permeability across PAMPA membrane assessed as retention at 2.5 mM by HDM-PAMPA assay; assay type: ADME; conditions: 2500 µM
Method in brief: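 Hexadecane artificial membrane (0.75 μL per well, applied as 5% v/v in hexane, hexane evaporated) on polycarbonate filters; donor and acceptor in 0.1 M phosphate buffer pH 6.8 with 5% DMSO (iso-pH); 5 h at room temperature, shaking at 75 rpm; quadruplicate. Donor and acceptor concentrations read by UV at λmax. Retention, CA(t)/CD(0) and Pe calculated by the stated equations, τLAG neglected; membrane integrity checked by electrical resistance.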

IC50 [1]: 13 nM
Ratio IC50 (Rattus norvegicus): 457
permeability [2]: 10%
Compound: CNCc1cc(=O)oc2cc(OCc3cccc(Cl)c3)ccc12.CS(=O)(=O)O
Activity (SH-SY5Y): inactive
